Assay results: PMC6459613 (ACS chemical biology, 2012)
Several values for one entry are separate records, joined by “and”; a condition that tells them apart may be missing. Identical values can stand only once.

Key:
[1] = test system: GST-JNK1; conditions: read-out: IC50 for displacing biotinylated pepJIP1 from GST-JNK1; cited from earlier work
[2] = test system: JNK activity in Jurkat T cells; conditions: cited from earlier work
[3] = test system: JNK; conditions: read-out: in-vitro cell-free IC50; ATP-competitive; cited from earlier work
[4] = test system: JNK2α2 in HEK293T cells; test: Western blot in HEK293T cells transfected with WT-JNK2α2; type: cell-based; conditions: for JNK2α2 autophosphorylation: HEK293T over-expressing JNK2α2, without anisomycin
Outline: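 HEK293T cells were transfected with wild-type JNK2α2 or empty pcDNA3 vector. They were treated with DMSO or varying test compound concentrations without anisomycin, or with an ATP-competitive reference JNK inhibitor with and without anisomycin. Western blots assessed JNK2α2 autophosphorylation and c-Jun phosphorylation, from which an ED50 was estimated.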

[5] = test system: RAW264.7 cells; conditions: LPS-stimulated RAW264.7 cells; cited from earlier work
[6] = test system: JNK pathway in HEK293 cells; test: Western blot of phospho-JNK and phospho-c-Jun in anisomycin-treated HEK293 cells; type: cell-based; conditions: for activation (phosphorylation) of JNK isoforms / phosphorylation of c-Jun (phospho-Ser-63): HEK293, 5-100 μM, 12 hours, then anisomycin
Outline: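 HEK293 cells were pretreated for 12 hours with DMSO or test compound at 5-100 μM. The JNK pathway was then induced with anisomycin (50-100 nM) for 5-10 minutes before lysis. Western blots detected phospho-JNK and phospho-c-Jun, and an ED50 was estimated.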

[7] = test system: MDA-MB-231 cells; test: Transwell chemotactic cell migration assay; type: cell-based, human; conditions: for inhibition of migration: overnight, migration in response to serum
Outline: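 Chemotactic migration of MDA-MB-231 cells was measured in transwells. Cells were treated overnight with DMSO or test compound at 50 or 100 μM, and viability was monitored. Migrated cells on the membrane underside were stained with crystal violet. Three independent repeats.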

[8] = test system: MDA-MB-231 cells; test: Cell viability monitored during migration and wound assays; type: cell-based, human; conditions: for cell viability during the migration assay: transwell assay, 50 and 100 μM; for cell viability during the wound assay: up to 200 μM
[9] = biological target: WT-MKK4 (Homo sapiens, UniProt P45983); test: Phosphorylation of inactive JNK1 by active MKK4; type: biochemical
[10] = test system: activated JNK1, JNK2 and JNK3; type: biochemical; conditions: read-out: IC50 values; range over JNK1, JNK2 and JNK3; GST-c-Jun 2 μM
Outline: (§1)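 Activated JNK isoforms phosphorylated GST-c-Jun (1-221) at 2 μM across a dose range of test compound. Dose-response data were fitted to V0 = V00 − V00·i/(i+K50) + V′, where K50 is the half-maximal concentration and V′ is the residual rate at saturating inhibitor.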

[11] = biological target: JNK1 (Homo sapiens, UniProt P45983); test: Phosphorylation of GST-c-Jun; type: biochemical
Outline: as §1

[12] = test system: JNK; test: Steady-state kinetic analysis of c-Jun phosphorylation; type: biochemical; conditions: partial competitive inhibition model
Outline: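 Initial velocities were measured with c-Jun varied at 0.63-20 μM and test compound fixed at several levels (0-50 μM), with saturating MgATP at 0.5 mM. Rates came from linear least-squares fits of product versus time. Double-reciprocal plots were checked for linearity. Data were fitted by nonlinear least squares to a partial competitive inhibition equation.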

[13] = biological target: ERK2 (Homo sapiens, UniProt P28482); test: MAP kinase selectivity assay, ERK2; type: biochemical
[14] = biological target: p38MAPKβ (Homo sapiens, UniProt Q15759); test: MAP kinase selectivity assay, p38MAPKβ; type: biochemical
[15] = biological target: WT-MKK7 (Homo sapiens, UniProt P45983); test: Phosphorylation of inactive JNK1 by active MKK7; type: biochemical
[16] = test system: JNK2α2 (C163A); test: c-Jun phosphorylation in HEK293T cells transfected with JNK2α2; type: cell-based; conditions: 0-100 μM
Outline: (§2)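 HEK293T cells were transfected with JNK2α2 DRS mutants (Y130A or C163A) or empty pcDNA3 vector and treated with test compound (0–100 μM). Western blots tracked JNK autophosphorylation and c-Jun phosphorylation, compared with non-transfected cells. Results are representative of three independent experiments.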

[17] = biological target: p38MAPKδ (Homo sapiens, UniProt O15264); test: MAP kinase selectivity assay, p38MAPKδ; type: biochemical
[18] = biological target: ERK1 (Homo sapiens, UniProt P27361); test: MAP kinase selectivity assay, ERK1; type: biochemical
[19] = test system: Akt phosphorylation mediated by JNK2α2; test: Akt phosphorylation at Ser-473 in HEK293T cells transfected with WT-JNK2α2; type: cell-based; conditions: HEK293T transfected with WT-JNK2α2, without anisomycin
Outline: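 Wild-type JNK2α2 was transfected into HEK293T cells. Cells were exposed to DMSO vehicle or a series of test compound concentrations, with no anisomycin stimulation. Akt activation was followed as phosphorylation at Ser-473.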

[20] = test system: JNK2α2 (Y130A); test: c-Jun phosphorylation in HEK293T cells transfected with JNK2α2; type: cell-based; conditions: 0-100 μM
Outline: as §2

[21] = biological target: p38MAPKγ (Homo sapiens, UniProt P53778); test: MAP kinase selectivity assay, p38MAPKγ; type: biochemical
[22] = test system: MDA-MB-231 cells; test: Scratch wound closure assay; type: cell-based, human; conditions: 100 and 200 μM, 24 hrs post-wounding
Outline: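 MDA-MB-231 cells were pretreated with graded concentrations of test compound. A scratch wound was then made and medium was replaced with 1% FBS-containing medium. Wound closure was measured at 0 and 24 h post-wounding, with viability checked alongside. Three independent experiments.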

[23] = test system: ERK2 pathway; test: ERK pathway specificity in HEK293 cells, EGF induced; type: cell-based; conditions: 100 μM
Outline: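 HEK293 cells received DMSO or test compound (0-100 μM) for 12 hours. The ERK pathway was then induced with 50 ng EGF for 5-10 minutes and cells were lysed. Lysates were run on 10% SDS-PAGE and western blotted for phospho-ERK and phospho-p90RSK.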

[24] = biological target: JNK3 (Homo sapiens, UniProt P53779); test: Phosphorylation of GST-c-Jun; type: biochemical
Outline: as §1

Chain of WT-MKK4 (P45983 whole entry): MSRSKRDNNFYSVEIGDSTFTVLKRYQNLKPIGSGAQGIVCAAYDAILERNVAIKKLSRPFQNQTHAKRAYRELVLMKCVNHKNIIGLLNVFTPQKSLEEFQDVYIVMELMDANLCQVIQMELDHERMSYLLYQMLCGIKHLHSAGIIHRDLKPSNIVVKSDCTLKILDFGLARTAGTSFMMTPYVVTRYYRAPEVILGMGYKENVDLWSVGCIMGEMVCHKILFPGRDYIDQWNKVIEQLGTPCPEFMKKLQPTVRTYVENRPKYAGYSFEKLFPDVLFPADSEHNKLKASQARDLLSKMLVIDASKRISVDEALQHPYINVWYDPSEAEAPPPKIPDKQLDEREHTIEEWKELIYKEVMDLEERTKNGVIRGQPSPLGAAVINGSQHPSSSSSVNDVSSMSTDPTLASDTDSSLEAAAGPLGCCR
Chain of ERK2 (P28482 whole entry, species assumed): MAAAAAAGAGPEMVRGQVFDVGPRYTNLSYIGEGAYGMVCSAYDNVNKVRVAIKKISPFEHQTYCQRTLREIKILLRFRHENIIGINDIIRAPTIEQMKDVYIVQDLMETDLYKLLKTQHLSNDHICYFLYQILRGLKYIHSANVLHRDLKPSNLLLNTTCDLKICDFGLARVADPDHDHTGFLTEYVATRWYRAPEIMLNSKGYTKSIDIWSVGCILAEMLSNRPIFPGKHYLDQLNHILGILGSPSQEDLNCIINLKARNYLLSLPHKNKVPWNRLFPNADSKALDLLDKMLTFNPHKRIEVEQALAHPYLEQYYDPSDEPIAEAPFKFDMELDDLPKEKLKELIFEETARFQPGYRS
Chain of p38MAPKδ (O15264 whole entry): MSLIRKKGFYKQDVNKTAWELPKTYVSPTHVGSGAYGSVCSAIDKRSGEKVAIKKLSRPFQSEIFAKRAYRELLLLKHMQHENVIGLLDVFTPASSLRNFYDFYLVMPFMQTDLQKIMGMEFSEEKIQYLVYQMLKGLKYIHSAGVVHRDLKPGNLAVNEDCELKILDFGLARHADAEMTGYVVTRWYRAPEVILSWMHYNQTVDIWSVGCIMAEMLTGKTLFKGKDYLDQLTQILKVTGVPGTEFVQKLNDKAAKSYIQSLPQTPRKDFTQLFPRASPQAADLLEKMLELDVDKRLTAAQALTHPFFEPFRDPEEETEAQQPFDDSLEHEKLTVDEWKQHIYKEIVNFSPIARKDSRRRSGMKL
Chain of JNK3 (P53779 whole entry): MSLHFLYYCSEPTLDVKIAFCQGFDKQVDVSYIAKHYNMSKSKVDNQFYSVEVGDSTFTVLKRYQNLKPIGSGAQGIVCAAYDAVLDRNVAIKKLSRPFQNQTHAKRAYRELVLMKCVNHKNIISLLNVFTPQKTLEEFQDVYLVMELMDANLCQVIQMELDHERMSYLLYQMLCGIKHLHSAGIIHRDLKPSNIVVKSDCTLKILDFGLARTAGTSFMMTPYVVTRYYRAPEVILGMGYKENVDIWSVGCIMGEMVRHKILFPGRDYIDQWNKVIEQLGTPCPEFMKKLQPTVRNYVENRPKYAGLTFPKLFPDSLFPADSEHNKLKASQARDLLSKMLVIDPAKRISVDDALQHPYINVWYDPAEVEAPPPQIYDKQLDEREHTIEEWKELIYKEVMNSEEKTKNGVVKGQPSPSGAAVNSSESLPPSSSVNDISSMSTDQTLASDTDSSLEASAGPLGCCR
Chain of WT-MKK7 (P45983 whole entry): as the sequence (P45983 whole entry) above
Chain of JNK1 (P45983 whole entry): as above
Chain of p38MAPKγ (P53778 whole entry): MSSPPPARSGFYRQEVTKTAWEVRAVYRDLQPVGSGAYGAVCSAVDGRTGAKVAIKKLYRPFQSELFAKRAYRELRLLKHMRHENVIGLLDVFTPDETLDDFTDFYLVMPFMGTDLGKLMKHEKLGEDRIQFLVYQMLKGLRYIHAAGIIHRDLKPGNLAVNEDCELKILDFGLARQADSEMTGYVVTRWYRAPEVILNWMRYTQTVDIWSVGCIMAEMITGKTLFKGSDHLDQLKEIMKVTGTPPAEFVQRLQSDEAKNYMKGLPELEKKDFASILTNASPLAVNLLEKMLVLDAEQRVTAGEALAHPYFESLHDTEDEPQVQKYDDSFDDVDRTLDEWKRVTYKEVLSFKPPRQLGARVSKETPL
Chain of ERK1 (P27361 whole entry, species assumed): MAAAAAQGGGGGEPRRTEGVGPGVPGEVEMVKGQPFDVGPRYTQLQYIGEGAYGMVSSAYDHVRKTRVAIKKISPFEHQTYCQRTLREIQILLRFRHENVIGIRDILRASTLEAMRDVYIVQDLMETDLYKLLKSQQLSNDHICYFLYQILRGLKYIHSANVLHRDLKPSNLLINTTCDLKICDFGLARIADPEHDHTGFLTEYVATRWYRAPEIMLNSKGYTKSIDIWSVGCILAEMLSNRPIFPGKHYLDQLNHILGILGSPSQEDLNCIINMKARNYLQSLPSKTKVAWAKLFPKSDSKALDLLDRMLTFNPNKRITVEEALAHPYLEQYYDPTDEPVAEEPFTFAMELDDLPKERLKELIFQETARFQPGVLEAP
Chain of p38MAPKβ (Q15759 whole entry): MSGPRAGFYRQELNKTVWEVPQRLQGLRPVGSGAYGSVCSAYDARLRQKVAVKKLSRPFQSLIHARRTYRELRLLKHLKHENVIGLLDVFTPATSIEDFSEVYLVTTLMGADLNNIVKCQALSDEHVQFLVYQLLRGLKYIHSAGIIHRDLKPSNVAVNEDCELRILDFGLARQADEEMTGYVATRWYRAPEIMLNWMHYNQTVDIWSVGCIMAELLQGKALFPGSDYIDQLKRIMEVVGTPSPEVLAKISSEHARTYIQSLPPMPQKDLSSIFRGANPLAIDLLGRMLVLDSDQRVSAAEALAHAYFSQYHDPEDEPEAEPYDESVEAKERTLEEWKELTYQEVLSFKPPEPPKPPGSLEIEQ

For O=c1[nH]nc(Sc2ncc([N+](=O)[O-])s2)n1-c1ccc2c(c1)OCCO2 [BI-78D3], the IC50 [1] is listed as 0.5 µM.
In the case of Oc1c2ccccc2c2c3c(cccc13)N=N2 [SP600125, reference compound], the “ED50 for JNK activity” value [2] is listed as about 10 µM, the IC50 [3] is listed as 0.04 to 0.1 µM and the “JNK2α2 phosphorylation in cells stimulated using anisomycin” value ([4]; HEK293T over-expressing JNK2α2, with anisomycin) is listed as “no longer able to inhibit”. The JNK2α2 autophosphorylation [4] was “autophosphorylation was inhibited”.
In the case of COc1cc([C@H]2O[C@H](c3ccc4c(c3)OCO4)[C@H](C)[C@H]2C)ccc1O[C@H](C)[C@@H](O)c1ccc2c(c1)OCO2 [saucerneol F], the “nitric oxide (NO) production” value [5] is given as “inhibits nitric oxide (NO) production in a dose-dependent manner”.
In the case of (+)-zuonin A, the “activation (phosphorylation) of JNK isoforms” value [6] is reported as “inhibits neither JNK activation nor c-Jun phosphorylation”, the “phosphorylation of c-Jun (phospho-Ser-63)” value [6] is reported as “inhibits neither JNK activation nor c-Jun phosphorylation” and the “effect on cell migration” value ([7]; 50 and 100 μM) is reported as “able to mildly suppress cell migration”. For the same compound, the “cell viability during the migration assay” value [8] was “unaffected” and the “cell viability during the wound assay” value [8] was “unaffected”.
In the case of (−)-zuonin A, the “% Inhibition at Saturating (−)-zuonin A (200 μM)” value (shortened to “% Inhibition at Saturating”) ([9]; 200 μM, phosphorylation of JNK) is reported as 77%, the IC50 ([9]; inhibits the phosphorylation of JNK (inactive JNK1) by MKK4) is reported as ~1.8 µM and 1.8 µM and the IC50 [10] is reported as 1.7 to 2.9 µM. The “activation (phosphorylation) of JNK isoforms” value [6] was “blunts the activation of the JNK isoforms in cells in a dose-dependent manner”, the “phosphorylation of c-Jun (phospho-Ser-63)” value [6] was “clearly blunted” and the “ED50 for inhibiting JNK phosphorylation” value ([6]; HEK293 cells, stimulation by anisomycin) was “around 25 μM”. For the same compound, the “% Inhibition at Saturating” value ([11]; 200 μM) was 75%, the IC50 ([11]; GST-c-Jun 2 μM) was 1.7 ± 0.26 µM and the “α (factor by which affinity of JNK for c-Jun is weakened)” value [12] was about 5. The “β (effect on kcat)” value [12] was 1, the inhibition of migration ([7]; 50 μM) was “approximately 45%” and the inhibition of migration ([7]; 100 μM) was about 80%. For the same compound, the IC50 [13] was over 200 µM, the “% Inhibition at Saturating” value ([13]; 200 μM) was 10% and the “% Inhibition at Saturating” value [14] was 15%. The “% Inhibition at Saturating” value ([15]; 200 μM, phosphorylation of JNK) was 50%, the IC50 ([15]; inhibits the phosphorylation of JNK (inactive JNK1) by MKK7) was 1.99 ± 0.15 µM and the “sensitivity of c-Jun phosphorylation” value [16] was “unresponsive”. For the same compound, the IC50 [17] was over 200 µM, the “% Inhibition at Saturating” value ([17]; 200 μM) was 10% and the IC50 [18] was over 200 µM. The “% Inhibition at Saturating” value ([18]; 200 μM) was 10%, the “Akt phosphorylation (Ser-473) mediated by JNK2α2” value [19] was “able to inhibit Akt phosphorylation” and the “sensitivity of c-Jun phosphorylation” value [20] was “more sensitive”. For the same compound, the JNK2α2 autophosphorylation [4] was “unable to inhibit JNK2α2 autophosphorylation even at a concentration of 100 μM”, the “ED50 for phosphorylation of c-Jun mediated by over-expressed JNK2α2” value ([4]; HEK293T, without anisomycin) was “approximately 25 μM” and the IC50 [21] was over 200 µM. The “% Inhibition at Saturating” value ([21]; 200 μM) was 10%, the wound closure [22] was “sufficient to inhibit wound closure” and the “phosphorylation of ERK or its protein substrate p-90RSK” value [23] was “no effect”. The “% Inhibition at Saturating” value ([24]; 200 μM) was 73%, the IC50 ([24]; GST-c-Jun 2 μM) was 1.74 ± 0.16 µM and the “cell viability during the migration assay” value [8] was “unaffected”. The “cell viability during the wound assay” value [8] was “unaffected”.
